A value given as a limit tells only on which side of the number the result lay.

A short description of data set [1]: Cytotoxicity against human HSB2 cells after 7 days by Cell-Titer Glo assay. Format: cell-based, CCRF-HSB-2. A digest of the protocol: (§1)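 Uninfected Akata, BCBL1, HSB-2 or MOLT-3 cells incubated with compound for seven days under the matching antiviral-assay conditions. CellTiter-Glo added and luminescence read. CC50 is the concentration reducing cell number by 50%.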

Data set [2] in a line: Antiviral activity against HHV-6A infected in human HSB2 cells assessed as reduction in viral DNA after 7 days by hybridization assay. Particulars: Human betaherpesvirus 6A, HSB2, 168 h. Format: functional, cell-based, Human herpesvirus 6A. A digest of the protocol: (§2)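 Compound serially diluted in medium. Uninfected HSB-2 cells were infected with HHV-6A (GS)-infected HSB-2 cells, and Molt-3 cells with HHV-6B (Z29)-infected Molt-3 cells. Incubation 7 days at 37 °C. Lysis in 4.5 M NaCl/1.2 M NaOH, then transfer to nylon membrane. Viral DNA quantified by digoxigenin-probe hybridization and EC50 calculated. Duplicate wells.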

Data set [3] in a line: Cytotoxicity against human BCBL1 cells after 7 days by Cell-Titer Glo assay. Format: cell-based. A digest of the protocol: as §1
The subject of data set [4] is Human alphaherpesvirus 2. Kind of data set: Antiviral activity against HSV-2 infected in human HFF cells assessed as reduction in cytopathic effect after 3 days by crystal violet staining. Format: functional, organism-based. Particulars: Human alphaherpesvirus 2, HFF, 72 h. An outline of the steps:
(§3)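 Compound diluted over HFF monolayers, then HSV-1 (E-377) or HSV-2 (MS) added at MOI about 0.01 PFU/cell. Held 3 days in humidified 5% CO2. Stained 4 h with 0.1% crystal violet in formalin, rinsed, dried 24 h, and absorbance read at 595 nm. EC50 is 50% CPE reduction. Duplicate wells.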

In data set [5] the test system is Human betaherpesvirus 5. Nature of the data set: Antiviral activity against HCMV infected in human HFF cells assessed as reduction in cytopathic effect after 8 days by plaque reduction assay. Format: functional, organism-based. Particulars: Human betaherpesvirus 5, HFF, 192 h. A digest of the protocol: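 HFF monolayers seeded 2 days ahead and infected with AD169 at about 30 plaques per well, with 1 h adsorption. Compound was then added in MEM with 2% FBS, L-glutamine, penicillin, gentamycin and pooled human gamma globulin. After 8 days, neutral red stain and plaque counts by stereomicroscope. EC50 interpolated. Duplicate wells.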

The nature of data set [6]: Cytotoxicity against human MOLT3 cells after 7 days by Cell-Titer Glo assay. Format: cell-based, MOLT-3. An outline of the steps:
as §1

Data set [7] has as its system Human alphaherpesvirus 1. Kind of data set: Antiviral activity against HSV-1 infected in human HFF cells assessed as reduction in cytopathic effect after 3 days by crystal violet staining. Particulars: Human alphaherpesvirus 1, HFF, 72 h. Format: functional, organism-based. An outline of the steps: as §3
The nature of data set [8]: Cytotoxicity against human Akata cells after 7 days by Cell-Titer Glo assay. Format: cell-based. A digest of the protocol: as §1
Data set [9] deals with Human gammaherpesvirus 8. Nature of the data set: Antiviral activity against HHV-8 infected in human BCBL1 cells assessed as reduction in viral DNA after 7 days by qPCR analysis. Format: functional, organism-based. Particulars: Human gammaherpesvirus 8, BCBL1, 168 h. A digest of the protocol:
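BCBL1 cells kept in RPMI 1640 with 10% FBS, penicillin, gentamycin and L-glutamine. Lytic infection induced with phorbol 12-myristate 13-acetate, then cells added to triplicate compound dilutions. Incubation 7 days at 37 °C in humidified CO2. EC50 is the concentration halving viral DNA accumulation.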

Data set [10] in a line: Antiviral activity against HHV-6B infected in human Molt3 cells assessed as reduction in viral DNA after 7 days by hybridization assay. The settings on record: Human betaherpesvirus 6B, MOLT-3, 168 h. Format: functional, cell-based, Human herpesvirus 6B. A digest of the protocol: as §2
For data set [11], the system named is Human gammaherpesvirus 4. Nature of the data set: Antiviral activity against EBV Akata infected in human Akata cells assessed as reduction in viral DNA after 72 hrs by hybridization assay. Format: functional, organism-based. Particulars: human gammaherpesvirus 4, Akata. An outline of the steps:
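Akata cells kept in RPMI 1640 with 10% FBS, L-glutamine, penicillin and gentamicin. Latent infection was switched to productive by adding goat anti-human IgG, and cells were seeded into compound dilutions made in growth medium. After 72 h the DNA was denatured and blotted onto nylon membrane. Viral DNA was measured with a digoxigenin-labeled probe plus anti-hapten antibody. EC50 is the concentration halving viral DNA. Duplicate wells.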

Data set [12] is described as follows: Cytotoxicity against human HFF cells after 3 to 8 days by crystal voilet staining. Format: cell-based. A digest of the protocol: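 Uninfected HFF cells exposed to the same concentrations as in the CPE assays (3 days for HSV, 7 for VZV, […]). Stained with crystal violet. CC50 is the concentration reducing cell number by 50%. Duplicate wells.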
Data set [13] deals with Human alphaherpesvirus 3. Nature of the data set: Antiviral activity against VZV infected in human HFF cells assessed as reduction in cytopathic effect after 7 days by crystal violet staining. Format: functional, organism-based. The settings on record: Human alphaherpesvirus 3, HFF, 168 h.

With `Nc1nc(SC2CCCC2)c2ncn(/C=C3/CC3(CO)CO)c2n1`, the half-maximal cytotoxic concentration (CC50) at 168 h is 91 µM in [1], above 20 µM in data set [3], above 20 µM in data set [6] and above 20 µM in data set [8]. Besides, the IC50 was 35 µM in data set [2]; above 300 µM in data set [4]; above 50 µM in [5]; above 300 µM in [7]; above 20 µM in data set [9]; 9.9 µM in data set [10]. Further, the IC50 is 0.9 µM in [11] and above 300 µM in data set [13]. In data set [12], this compound displayed a CC50 above 300 µM.
`C=CCOc1nc(N)nc2c1ncn2/C=C1/CC1(CO)CO`: the CC50 at 168 h in [1], in data set [3], in [6] and in data set [8] was above 20 µM throughout. Besides, the IC50 in [2] was above 20 µM; in [4] it was above 300 µM; in data set [5], 1.1 µM; in [7], above 300 µM; in data set [9] it was 17 µM; in data set [10], 11.4 µM. Moreover, the figures for the IC50 in [11] and in data set [13] were 11 µM and above 300 µM, respectively. Further, in [12], the CC50 is above 300 µM.
Consider `Nc1nc(NC2CC2)c2ncn(/C=C3/CC3(CO)CO)c2n1`, for which the CC50 at 168 h is above 20 µM in data set [1], 71.5 µM in [3], above 20 µM in [6] and above 20 µM in data set [8]. In addition, the IC50 in [2] is above 20 µM; in data set [4], above 60 µM; in data set [5], 24 µM; in data set [7] it was above 60 µM; in data set [9], 71 µM; in data set [10] it was above 20 µM. Moreover, the IC50 in [11] is above 20 µM; in data set [13] it was above 60 µM. Besides, the 50% cytotoxic concentration (CC50) in [12] was above 300 µM.
`Nc1nc(SCc2ccccc2)c2ncn(/C=C3/CC3(CO)CO)c2n1`: the cytotoxic concentration (CC50) at 168 h in data set [1] was above 100 µM; in [3], above 20 µM; in [6] it was above 20 µM; in data set [8], above 20 µM. The IC50 is 88 µM in data set [2]; above 300 µM in [4]; above 50 µM in data set [5]; above 300 µM in data set [7]; above 20 µM in data set [9]; above 20 µM in data set [10]. Also, the IC50 in [11] is 3.1 µM; in data set [13], above 60 µM. This compound also showed a CC50 in data set [12] above 300 µM.
Regarding `CCCCCCSc1nc(N)nc2c1ncn2/C=C1/CC1(CO)CO`, the CC50 at 168 h in data set [1] is 60 µM; in data set [3], above 20 µM; in [6] it was above 20 µM; in data set [8], above 20 µM. Besides, the IC50 was above 20 µM in [2]; above 300 µM in [4]; above 50 µM in data set [5]; above 300 µM in data set [7]; above 20 µM in data set [9]; 5.4 µM in data set [10]. The IC50 in [11] was 7.1 µM; in data set [13], above 300 µM. The compound also had a CC50 in data set [12] above 300 µM.
Take `Nc1nc(N)c2nc[nH]c2n1` [2,6-DIAMINOPURINE]: the CC50 at 168 h in data set [1] is above 20 µM; in data set [3], 67 µM; in data set [6] it was above 20 µM; in [8] it was above 20 µM. Moreover, the IC50 in data set [2] is above 20 µM; in data set [4] it was above 300 µM; in data set [5], above 300 µM; in data set [7] it was above 300 µM; in data set [9], 30 µM; in data set [10], 16 µM. The results for the IC50 in data set [11] and in [13] were 11 µM and above 300 µM, respectively. The compound further had a CC50 in [12] above 300 µM.
On to `CSc1nc(N)nc2c1ncn2/C=C1/CC1(CO)CO`, for which the CC50 at 168 h in data set [1] is above 100 µM; in data set [3], above 20 µM; in data set [6] it was above 20 µM; in data set [8] it was above 20 µM. The IC50 is above 100 µM in data set [2]; above 300 µM in data set [4]; above 50 µM in data set [5]; above 300 µM in data set [7]; above 20 µM in data set [9]; 11.6 µM in data set [10]. Further, the IC50 in data set [11] was 11.4 µM; in [13] it was above 60 µM. Moreover, the CC50 in data set [12] was above 300 µM.
